High-throughput results: PubChem BioAssay, several laboratories
The list is not random: actives were taken first. Their share in the collection is about 1.5%.
H9c2 protect: modulators protecting cardiomyocytes from myocardial damage | H9c2 cardiomyocytes, H2O2 injury protection, ATPLite, 2 h | protection from H2O2 cell death, % at 20 µM | hit rate 0.63% among 360,000 | AID 588492;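 active = compounds giving at least 50% protection of heart cells from peroxide-induced death in the single-dose screen, raw or plate-pattern-corrected value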;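 also: 0% = DMSO wells with peroxide and 100% = DMSO wells without peroxide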
Rin1-Abl PPI inh: blocks binding of human Rin1 to Abl | P00519+Q13671 | inhibition, % at 7.35 µM | hit rate 0.4% among 360,000 | TR-FRET Rin1/Abl binding, biochemical | AID 588664; in the data active = inhibition above about 5%, passing the limit was not always enough
PKA-R1A activ: PKA-R1A complex activation | activation, % at 11.4 µM | P00514+P68181 | AID 504707 | hit rate 0.083% among 340,000 | PKA-R1A dissociation, Cy5-IP20 fluorescence polarization; scaled: DMSO 0%, 113 µM cGMP 100%;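 active = percent activation above the mean of all tested compounds plus 3 SD, cut at about 19% in these data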;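 also: higher means more PKAc released from R1A so a rise in polarization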
Tb MetRS inh: Trypanosoma brucei MetRS inhibition | inhibition, % at 11.9 µM | hit rate 0.4% among 360,000 | purified T. brucei MetRS, ATP depletion, Kinase-Glo luminescence;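 active = inhibition above a per-plate cutoff of the control wells' mean inhibition plus 3 SD, cut at about 5.5% in these data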;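 also: 0% = DMSO wells median and 100% = median of wells with control inhibitor compound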
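Material: T. brucei methionyl-tRNA synthetase, purified; reagent: substrates ATP, L-methionine and bulk Escherichia coli tRNA; dosing: 11.9 µM single point; timing: 15 min plus 2 h at 25 °C; detection: luminescence of leftover ATP; evaluation: % inhibition; control set: DMSO-only wells as low control; replicates: singlicate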
PKA-R2B act: PKA-R2B complex activation; P22694+P31323; PKA-R2B holoenzyme dissociation, Cy5-IP20 fluorescence polarization; R2B truncated from residue 108, S112A mutant; 0% DMSO only, 100% 113 µM cGMP; activation, % at 11.4 µM; hit rate 0.079% among 340,000; AID 504700;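 active = activation above a cutoff set at the mean over all compounds plus 3 SD, cut at about 18% in these data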;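 also: higher means more holoenzyme dissociation and a rise in polarization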
Target sequence (P31323 whole entry, looked up, other chains not shown, the tested form may be a part): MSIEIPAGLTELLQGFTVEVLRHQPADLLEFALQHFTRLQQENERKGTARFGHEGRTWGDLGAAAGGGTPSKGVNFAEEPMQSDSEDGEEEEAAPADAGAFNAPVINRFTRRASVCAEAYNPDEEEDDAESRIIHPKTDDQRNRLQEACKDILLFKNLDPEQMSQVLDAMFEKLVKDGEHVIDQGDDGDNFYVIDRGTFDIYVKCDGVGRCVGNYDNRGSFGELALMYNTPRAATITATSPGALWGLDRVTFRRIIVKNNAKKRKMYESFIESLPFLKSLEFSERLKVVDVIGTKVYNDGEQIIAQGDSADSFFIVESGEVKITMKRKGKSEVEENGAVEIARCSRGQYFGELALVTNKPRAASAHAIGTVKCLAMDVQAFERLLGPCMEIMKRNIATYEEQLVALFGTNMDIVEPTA
Tb MetRS conf: confirmation of Trypanosoma brucei MetRS inhibitors | hit rate 93% among 1,400 | shares compounds with Tb MetRS inh | inhibition, % at 11.9 µM | T. brucei MetRS enzyme, luminescence (ATP depletion); in the data active = inhibition above about 7%
Jurkat cytotox: Jurkat T cell cytotoxicity for MetRS hits | shares compounds with Tb MetRS inh | Jurkat cells viability, ATP luminescence | inhibition, % at 8.3 µM | hit rate 12% among 1,400 | AID 624413; in the data active = inhibition above about 15%;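 also: 0% = vehicle and 100% = reference inhibitor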
TbMetRS FP orth: orthogonal test for Trypanosoma brucei MetRS inhibitors. shares compounds with Tb MetRS inh. purified T. brucei MetRS, fluorescence polarization. inhibition, % at 11.9 µM. hit rate 44% among 1,400; in the data active = inhibition above about 17%;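 also: 0% = vehicle wells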
The depositor's hits bear a star.

O=C1CC(c2nc3ccccc3[nH]2)CN1c1cccc(C(F)(F)F)c1 (stereo unspecified) was read as H9c2 protect -18, Rin1-Abl PPI inh -1, PKA-R1A activ -2, Tb MetRS inh 21*, PKA-R2B act 4, Tb MetRS conf 27*, Jurkat cytotox 6 and TbMetRS FP orth 10.
CN1CCCN(C(=O)C2CCC(C(=O)N3CCCN(C)CC3)CC2)CC1 (stereo unspecified) was read as H9c2 protect 1, Rin1-Abl PPI inh 0, PKA-R1A activ -7, Tb MetRS inh 0 and PKA-R2B act 0.
Screening O=C(NCc1nc2ccccc2[nH]1)C1=C[C@H](c2ccccc2)C[C@H](OCCCCO)O1 returned H9c2 protect 3, Rin1-Abl PPI inh 0, PKA-R1A activ -15, Tb MetRS inh 39*, PKA-R2B act -3, Tb MetRS conf 74*, Jurkat cytotox -5 and TbMetRS FP orth 45*.
Screening O=C1c2ccccc2NC(c2ccc(-c3ccc(F)cc3)o2)N1O (stereo unspecified) returned H9c2 protect 3, Rin1-Abl PPI inh -2, PKA-R1A activ 4, Tb MetRS inh 0 and PKA-R2B act -3.
Screening O=C(COC(=O)CCCOc1ccc(Cl)cc1Cl)NCc1ccccc1 returned H9c2 protect -3, Rin1-Abl PPI inh 0, PKA-R1A activ -13, Tb MetRS inh 40*, PKA-R2B act -2, Tb MetRS conf 57*, Jurkat cytotox -5 and TbMetRS FP orth 43*.
Screening O=C(CCCSc1ccc(Cl)cc1)Nc1ccccc1O returned H9c2 protect -20, Rin1-Abl PPI inh 4, PKA-R1A activ -6, Tb MetRS inh 18*, PKA-R2B act -2, Tb MetRS conf 38*, Jurkat cytotox 12 and TbMetRS FP orth 24*.
CCOc1ccc(C(=O)NC(=S)NCc2cccnc2)cc1[N+](=O)[O-] was read as H9c2 protect 1, Rin1-Abl PPI inh -1, PKA-R1A activ 4, Tb MetRS inh 0 and PKA-R2B act 3.
`Cc1noc(C)c1COC(=O)Cc1ccc(Cl)cc1` gave H9c2 protect -4, Rin1-Abl PPI inh 1, PKA-R1A activ -11, Tb MetRS inh 0 and PKA-R2B act -10.
Screening O=c1cc(CO)oc(CN2CCN(c3ccccc3)CC2)c1O returned H9c2 protect 6, Rin1-Abl PPI inh -1, PKA-R1A activ -12, Tb MetRS inh 0 and PKA-R2B act -10.
`COc1cccc(/C=N/Nc2nc3ccccc3[nH]2)c1O` gave H9c2 protect 13, Rin1-Abl PPI inh 1, PKA-R1A activ -14, Tb MetRS inh 8.8*, PKA-R2B act -1, Tb MetRS conf 10*, Jurkat cytotox 96* and TbMetRS FP orth 7.
Screening OC[C@@H]1CN(Cc2ccccc2)C[C@H](n2cnc3c(NCc4ccco4)ncnc32)O1 returned H9c2 protect 1, Rin1-Abl PPI inh 1 and Tb MetRS inh 0.
For COCCCn1c(SCC(=O)Nc2ccc(C)cc2)nc2ccccc2c1=O the results were H9c2 protect 9, Rin1-Abl PPI inh -6, PKA-R1A activ -11, Tb MetRS inh 0 and PKA-R2B act 2.
For CCc1c(O)nc(SCC(=O)Nc2ccc(Br)cc2)n(-c2ccc(C)cc2)c1=O the results were H9c2 protect 2, Rin1-Abl PPI inh 3, PKA-R1A activ 0, Tb MetRS inh 6.4*, PKA-R2B act -8, Tb MetRS conf 22*, Jurkat cytotox 1 and TbMetRS FP orth 2.
`Fc1ccccc1Cc1noc(CN(Cc2ccccn2)CC2CCCO2)n1` (stereo unspecified) gave H9c2 protect 2, Rin1-Abl PPI inh 0, PKA-R1A activ -14, Tb MetRS inh 1 and PKA-R2B act 5.
For c1ccc(Nc2ccnc(Nc3ccccc3)n2)cc1 the results were H9c2 protect -8, Rin1-Abl PPI inh -2, PKA-R1A activ 10, Tb MetRS inh 10*, PKA-R2B act -11, Tb MetRS conf 24*, Jurkat cytotox 14 and TbMetRS FP orth 14.
Screening COc1ccc(Cl)cc1N1CC(c2nc3ccccc3[nH]2)CC1=O (stereo unspecified) returned H9c2 protect 11, Rin1-Abl PPI inh 0, PKA-R1A activ -5, Tb MetRS inh 5.7*, PKA-R2B act -3, Tb MetRS conf 10*, Jurkat cytotox 12 and TbMetRS FP orth 5.
O=C(CSc1nc2ccc(Cl)cc2[nH]1)NCCc1ccc(Cl)cc1 was read as H9c2 protect -8, Rin1-Abl PPI inh -2, PKA-R1A activ -1, Tb MetRS inh 63*, PKA-R2B act -8, Tb MetRS conf 72*, Jurkat cytotox 5 and TbMetRS FP orth 41*.
`COc1ccc(N2CC(C(=O)N[C@@H](CC(C)C)C(=O)NC3CCCC3)CC2=O)cc1` (stereo partly specified) gave H9c2 protect 0, Rin1-Abl PPI inh 0, PKA-R1A activ -5, Tb MetRS inh 0 and PKA-R2B act -5.
For COC(=O)C1(C)COP(=O)(Nc2ccc(OC)cc2)OC1 (stereo unspecified) the results were H9c2 protect 3, Rin1-Abl PPI inh 4 and Tb MetRS inh -1.
`O=C(NCc1ccccc1)C1=C[C@@H](c2ccc(C(F)(F)F)cc2)C[C@@H](OCCCCO)O1` gave H9c2 protect 3, Rin1-Abl PPI inh 3, PKA-R1A activ -8, Tb MetRS inh 0 and PKA-R2B act -4.
Screening Cc1[nH]c2ccc(Cl)cc2c(=O)c1CN1CCCC1 returned H9c2 protect 4, Rin1-Abl PPI inh -3, PKA-R1A activ 4, Tb MetRS inh 45*, PKA-R2B act -8, Tb MetRS conf 48*, Jurkat cytotox 10 and TbMetRS FP orth 28*.
`O=C(CSc1nc2ccccc2[nH]1)NCc1ccc(F)cc1` gave H9c2 protect -5, Rin1-Abl PPI inh -3, PKA-R1A activ 6, Tb MetRS inh 7.7*, PKA-R2B act -1, Tb MetRS conf 13*, Jurkat cytotox 3 and TbMetRS FP orth -1.
Screening CC1CCN(C(=O)COC(=O)c2cc3ccccc3oc2=O)CC1 returned H9c2 protect 7, Rin1-Abl PPI inh 0, PKA-R1A activ 2, Tb MetRS inh 0 and PKA-R2B act -1.
For CC(=O)O[C@H]1[C@H](C)OC=C[C@@H]1OC(C)=O the results were H9c2 protect 3, Rin1-Abl PPI inh 3, PKA-R1A activ 5, Tb MetRS inh 0 and PKA-R2B act -10.
`CN(C)c1ccc(NC(=O)Cn2cc3c(n2)CCCC3)cc1` gave H9c2 protect -29, Rin1-Abl PPI inh -1, PKA-R1A activ 4, Tb MetRS inh 16*, PKA-R2B act -4, Tb MetRS conf 16*, Jurkat cytotox 21* and TbMetRS FP orth 4.
